Screening data as filed in PubChem.
Rows were chosen to be rich in hits. Some 3.5% of all compounds tested hit in one or more screens of this group.
MrgX1 allo act: allosterically activates human MrgX1 receptor signaling; MrgX1-HEK293, Fluo-4 calcium flux, FDSS; active compounds read high; 310,000 tested, 0.63% active; B-score at 10 µM;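 active means plate-corrected calcium response at least 3 library SD above typical, normal starting fluorescence, not activating the receptor alone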;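 further: compound read alongside a low EC10 to EC30 dose of BAM8-22 agonist; peak minus trough fluorescence over baseline measured at the second addition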
Target sequence (Q96LB2 whole entry, looked up): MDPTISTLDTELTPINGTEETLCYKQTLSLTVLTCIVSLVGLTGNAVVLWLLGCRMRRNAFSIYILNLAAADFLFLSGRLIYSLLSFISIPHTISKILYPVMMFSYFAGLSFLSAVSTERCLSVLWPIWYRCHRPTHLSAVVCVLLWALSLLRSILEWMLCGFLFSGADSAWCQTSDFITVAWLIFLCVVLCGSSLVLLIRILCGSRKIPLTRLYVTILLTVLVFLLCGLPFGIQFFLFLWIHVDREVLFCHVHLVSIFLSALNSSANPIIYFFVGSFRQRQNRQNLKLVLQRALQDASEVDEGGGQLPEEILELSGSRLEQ
MrgX1 antag: antagonists of human MrgX1 receptor | 310,000 tested, 1.3% active | B-score at 10 µM | MRGX1-HEK293 calcium flux, Fluo-4, BAM8-22 antagonism; active compounds read low;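 active means calcium-response B-score plate-corrected more than 3 library SD below zero, starting fluorescence within 5 deviations, no agonist response on first addition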;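 further: peak minus trough fluorescence over baseline after final BAM8-22 challenge near maximal dose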
MrgX1 agonist: agonists of human MrgX1 receptor. Q96LB2. MrgX1-HEK293 cells, Fluo-4 calcium fluorescence, agonist mode; active compounds read high. B-score at 10 µM. 310,000 tested, 0.44% active. AID 588627;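 active means calcium response B-score plate-corrected fluorescence ratio at least 3 library SD, with starting fluorescence B-score inside 5 SD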
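Material: HEK293 cells stably expressing human MrgX1 receptor | Quantity: 15,000 cells per well | Times: Cells plated overnight, dye loaded 0.5 h 37 °C, 0.5 h room temperature | Measured by: Kinetic Fluo-4 NW fluorescence of intracellular calcium | Control set: Positive and negative controls per plate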
RGS4 act: RGS4 potentiation or activation. B-score at 10 µM. 310,000 tested, 0.92% active. HEK293 M3R/inducible RGS4, carbachol calcium flux Fluo4; active compounds read low;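 active means B-score of the integrated calcium signal more than 4 SD below the library mean, with starting fluorescence not abnormally high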;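 further: negative B-score means reduced calcium response which marks RGS4 activation or potentiation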
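Material: M3R-expressing HEK293 line, RGS4 induced by doxycycline | Schedule: Overnight RGS4 induction, 30 min dye load 37 °C, 20 min compound RT | Measured by: Fluo4 fluorescence kinetic imaging of calcium | Read-out: Integrated calcium ratio converted to B score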
RGS4 inh: inhibitors of human RGS4 | HEK293 M3R/RGS4 inducible, Fluo-4 calcium flux; active compounds read high; triggered by carbachol at its EC20 | 310,000 tested, 0.45% active | B-score at 10 µM | P49798;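 active means B-score, a plate-corrected calcium signal, over three deviations above library mean, with baseline fluorescence within five deviations of library mean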;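 further: RGS4 expression induced by doxycycline in cells with stable M3 receptor; B-score is computed from the integrated fluorescence ratio over baseline after carbachol; higher B-score means a larger calcium signal and so more RGS4 inhibition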
Target sequence (P49798 whole entry, looked up): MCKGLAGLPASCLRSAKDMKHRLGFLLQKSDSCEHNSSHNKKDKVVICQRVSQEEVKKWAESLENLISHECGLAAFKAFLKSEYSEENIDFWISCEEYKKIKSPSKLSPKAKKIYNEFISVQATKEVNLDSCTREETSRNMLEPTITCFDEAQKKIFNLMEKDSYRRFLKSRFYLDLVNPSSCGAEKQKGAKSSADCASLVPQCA
MrgX1 allo conf: human MrgX1 positive allosteric modulation, re-confirmation. shares compounds with MrgX1 allo act. activation (ratio percentage), % at 10 µM. MrgX1-HEK293, Fluo-4 calcium fluorescence, FDSS. 1,200 tested, 13% active;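 active means ratio at least 3 SD above the weak peptide control, stable starting fluorescence, no direct agonism earlier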;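 further: compound followed by low BAM8-22 agonist challenge near EC20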
MrgX1 antag conf: reconfirmed antagonist of human MrgX1 receptor signaling. shares compounds with MrgX1 antag. remaining BAM8-22 calcium response % of control (active compounds read low), % at 10 µM. MrgX1-HEK293, BAM8-22 calcium flux, Fluo-4; active compounds read low. 2,300 tested, 19% active;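 active means remaining agonist calcium response no higher than 100% minus 3 SD of agonist-only control wells, with starting fluorescence near control levels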;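 further: agonist BAM8-22 given at a near maximal EC90 to ECmax level; peak minus minimum fluorescence divided by baseline after agonist addition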
HEK293 Ca flux: MrgX1 antagonist counter-screen hit in parental HEK293 cells; shares compounds with MrgX1 antag; Fluo-4 calcium fluorescence, FDSS; fluorescence ratio F(max-min)/F0 at 10 µM; 4,000 tested, 2% active;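 active means duplicate-averaged calcium fluorescence ratio at least three times the standard deviation of buffer wells, a nonspecific response in parental cells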
HEK293 Ca counter: counter-screen for MrgX1 allosteric activators: effect in parental HEK293 cells; AID 624114; shares compounds with MrgX1 antag; parental HEK293 calcium flux, Fluo-4 fluorescence ratio; active compounds read high; 4,000 tested, 0.4% active; fluorescence ratio F(max-min)/F0 at 10 µM;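 active means calcium fluorescence ratio, averaged over duplicates, at least 3 SD of the buffer-well ratio, meaning a nonspecific response in receptor-free cells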;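 further: untransfected parental HEK293 lacking MrgX1 used as counterscreen for MrgX1 allosteric activators; fluorescence change taken during the second addition on a kinetic imager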
HEK293 Ca cntr2: counter-screen for MrgX1 activators: effect in parental HEK293 cells. shares compounds with MrgX1 antag. Fluo-4 calcium fluorescence (FDSS); active compounds read high. fluorescence ratio F(max-min)/F0 at 10 µM. 4,000 tested, 8.7% active. AID 624115;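 active means calcium fluorescence ratio at least three times the spread of buffer wells, meaning a non-specific response in parental cells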
Each line names hits and unclear results; the compound was inactive in the other large screens (follow-up assays come after a bar, where shown).

CCc1ccc2c(c1)[C@H]1OCC[C@H]1[C@@H](c1cccs1)N2	MrgX1 allo act 9.5 | MrgX1 allo conf inactive | HEK293 Ca flux inactive | HEK293 Ca counter inactive | HEK293 Ca cntr2 inactive
COc1ccc(C)cc1NC(=O)C1CCN(C(=O)Cc2ccccc2)CC1	MrgX1 allo act 11.3 | MrgX1 allo conf inactive | HEK293 Ca flux inactive | HEK293 Ca counter inactive | HEK293 Ca cntr2 inactive
O=C(Nc1ccc2c(c1)OCO2)c1ccc(Br)c(S(=O)(=O)N2CCCC2)c1	MrgX1 allo act 14 | MrgX1 allo conf inactive | HEK293 Ca flux inactive | HEK293 Ca counter inactive | HEK293 Ca cntr2 inactive
COc1cc(OC)cc(C2=NC3(CCC(C)CC3)NC2=S)c1 (stereo not given)	MrgX1 allo act 6.6 | MrgX1 allo conf inactive | HEK293 Ca flux inactive | HEK293 Ca counter inactive | HEK293 Ca cntr2 inactive
COCCNC(=O)c1cc2nc(-c3ccc(F)cc3)cc(C(F)(F)F)n2n1	none
O=C(NCCc1ccccc1)C(=O)c1c(-c2ccccc2)[nH]c2ccccc12	MrgX1 allo act 11 | MrgX1 allo conf inactive | HEK293 Ca flux inactive | HEK293 Ca counter inactive | HEK293 Ca cntr2 inactive
CCn1nc(NS(=O)(=O)c2ccc(C)cc2)c2cc3ccccc3nc21	none
Nc1cc(Nc2ccc(Br)cc2)nc(N)n1	MrgX1 allo act 7.52, MrgX1 antag -8.64 | MrgX1 allo conf inactive | MrgX1 antag conf inactive | HEK293 Ca flux inactive | HEK293 Ca counter inactive | HEK293 Ca cntr2 inactive
Cc1ccccc1N1C(=O)C2C3CCC(O3)C2C1=O (stereo not given)	MrgX1 allo act 19 | MrgX1 allo conf inactive | HEK293 Ca flux inactive | HEK293 Ca counter inactive | HEK293 Ca cntr2 inactive
Cc1cccc(N=C2CSC(=O)N2)c1	MrgX1 allo act 7.39 | MrgX1 allo conf inactive | HEK293 Ca flux inactive | HEK293 Ca counter inactive | HEK293 Ca cntr2 inactive
CCN1CCc2nc(NC(=O)CC(c3ccccc3)c3ccccc3)sc2C1	none
CS(=O)(=O)c1nc(S(=O)(=O)c2ccc(Cl)cc2)c(NCCCN2CCCC2=O)s1	none
O=C(COc1ccccc1F)NC12CC3CC(CC(C3)C1)C2	MrgX1 allo act 6.6 | MrgX1 allo conf inactive | HEK293 Ca flux inactive | HEK293 Ca counter inactive | HEK293 Ca cntr2 inactive
FC(F)(F)c1cccc(Cc2noc(CN3C[C@@H]4CCC[C@H]3C4)n2)c1	none
CCOC(=O)C(Cc1ccccc1)C(=O)NCc1cccnc1 (stereo not given)	MrgX1 allo act 14 | MrgX1 allo conf inactive | HEK293 Ca flux inactive | HEK293 Ca counter inactive | HEK293 Ca cntr2 inactive
O=C(CCc1ccccc1)N1CCCC(Nc2ccc(F)cc2)C1 (stereo not given)	none
Cc1ccsc1C(=O)OCC(=O)N1CCc2ccccc2C1	MrgX1 allo act 8.9 | MrgX1 allo conf inactive | HEK293 Ca flux inactive | HEK293 Ca counter inactive | HEK293 Ca cntr2 inactive
COc1ccc(C(CNC(=O)c2ccc(-c3ccccc3Cl)o2)N2CCOCC2)cc1 (stereo not given)	none
Cc1sc2ncnc(N3CCC(C(=O)Nc4ccc(Br)cc4Br)CC3)c2c1C	none
CCN(CC(=O)Nc1ccc2c(c1)OCCO2)C(=O)CSCC(=O)Nc1ccc(C)cc1	none
N/C(=N\OC(=O)C1CCCCC1)c1ccc(Br)cc1	none
Cn1cc(S(=O)(=O)CC(=O)Nc2ccc3c(c2)OCCO3)c2ccccc21	none
O=C(Nc1nnc(SCC(=O)N2CCCCC2)s1)c1cccs1	MrgX1 allo act 7.1 | MrgX1 allo conf inactive | HEK293 Ca flux inactive | HEK293 Ca counter inactive | HEK293 Ca cntr2 inactive
COc1ccc2c(C)cc(SCC(=O)N(C)C3CCS(=O)(=O)C3)nc2c1 (stereo not given)	MrgX1 allo act 10 | MrgX1 allo conf inactive | HEK293 Ca flux inactive | HEK293 Ca counter inactive | HEK293 Ca cntr2 inactive
O=C(O)[C@H](Cc1ccccc1)NC(=O)N1CCN(c2cccc(C(F)(F)F)c2)CC1	none
O=C(Nc1ccccc1C(=O)O)c1cccc(NS(=O)(=O)c2ccc(Br)cc2)c1	MrgX1 allo act 11.1 | MrgX1 allo conf inactive | HEK293 Ca flux inactive | HEK293 Ca counter inactive | HEK293 Ca cntr2 inactive
Cc1sc2ncnc(N3CCCCC3C)c2c1C (stereo not given)	MrgX1 allo act 12 | MrgX1 allo conf 6.3% | HEK293 Ca flux inactive | HEK293 Ca counter inactive | HEK293 Ca cntr2 inactive
Cc1cccc(N(Cc2ccccc2)C(=O)CSC(C)C(=O)Nc2cc(C)on2)c1 (stereo not given)	none
CC1=NN(c2ccccc2)C(=O)/C1=C/c1cccs1	none
CCOC(=O)N1CCC(N2C(=O)c3ccc(C(=O)Nc4cccc(OC)c4)cc3C2=O)CC1	MrgX1 allo act 8 | MrgX1 allo conf inactive | HEK293 Ca flux inactive | HEK293 Ca counter inactive | HEK293 Ca cntr2 inactive
CC(C)(C)c1ccc(O)c(/C=N\O)c1	MrgX1 allo act 37.8 | MrgX1 allo conf inactive | HEK293 Ca flux inactive | HEK293 Ca counter inactive | HEK293 Ca cntr2 inactive
COc1ccc(/C=C2\SC(=S)NC2=O)cc1OS(=O)(=O)c1ccc(NC(C)=O)cc1	none (no result: MrgX1 allo act, MrgX1 antag, MrgX1 agonist)
Cc1c(Br)c(C(F)(F)F)nn1CC(=O)NCc1ccccc1	none
COc1cc(-c2noc(C)c2-c2ccc(N(C)C)nc2)cc(OC)c1OC	MrgX1 allo act 7.72, MrgX1 antag -5 | MrgX1 allo conf inactive | MrgX1 antag conf inactive | HEK293 Ca flux inactive | HEK293 Ca counter inactive | HEK293 Ca cntr2 inactive
Cc1nnc(N/N=C/c2ccc(-c3ccc(Br)cc3)o2)n1N	none
O=C(NCCc1csc(-c2cccnc2)n1)c1cccc(Cl)c1	MrgX1 allo act 9.6 | MrgX1 allo conf inactive | HEK293 Ca flux inactive | HEK293 Ca counter inactive | HEK293 Ca cntr2 inactive
CCOC(=O)c1c(-c2ccc(C)s2)csc1N	MrgX1 allo act 9.09 | MrgX1 allo conf inactive | HEK293 Ca flux inactive | HEK293 Ca counter inactive | HEK293 Ca cntr2 inactive
CC12CCC(=O)N1C(C(=O)OCc1c(Cl)cccc1Cl)CS2 (stereo not given)	MrgX1 allo act 6.55 | MrgX1 allo conf inactive | HEK293 Ca flux inactive | HEK293 Ca counter inactive | HEK293 Ca cntr2 inactive
Fc1cccc2sc(Nc3nnc(-c4ccco4)o3)nc12	MrgX1 allo act 12 | MrgX1 allo conf inactive | HEK293 Ca flux inactive | HEK293 Ca counter inactive | HEK293 Ca cntr2 inactive
Clc1ccc(-c2nnnn2-c2ccc(Cl)cc2)cc1	MrgX1 allo act 11 | MrgX1 allo conf inactive | HEK293 Ca flux inactive | HEK293 Ca counter inactive | HEK293 Ca cntr2 inactive
